Assay results as given in ChEMBL document CHEMBL4715702, “Overcoming multidrug resistance by targeting mitochondria with NO-donating doxorubicins” (Bioorg Med Chem, 2016).
Active and inactive are the calls of the source. The rule behind the calls is not given here.

Legend:
HT-29 [1] = experiment: Induction of apoptosis in doxorubicin-resistant human HT29 cells assessed as activation of caspase 9 using LEHD-AMC substrate at 5 uM incubated for 24 hrs by fluorescence based assay; assay type: functional, cell-based
Outline: (§1)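 Cells 24 h in 5 µmol/L compound or fresh medium, lysed in HEPES/KOH buffer pH 7.5. 20 µg lysate incubated 1 h at 37°C with 20 µmol/L LEHD-AMC (caspase 9) or DEVD-AMC (caspase 3) in HEPES/CHAPS/sucrose/DTT buffer pH 7.5. Stopped with ice-cold 0.1% TCA; AMC fluorescence ex 380/em 460 nm, converted to nmol AMC/µg protein via AMC standards. Triplicate.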

[2] = Prodrug release in doxorubicin-resistant human HT-29 cells assessed as increase in NO level by measuring nitrite release at 5 uM incubated for 24 hrs by spectrophotometric analysis; assay type: ADME, cell-based; details: ht-29, 24 h
Outline: (§2)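 After 24 h culture with 5 µmol/L compound, medium mixed 1:1 with Griess reagent, 10 min 37°C in dark, absorbance 540 nm. Cell-free blank subtracted; nitrite expressed as nmol/mg cell protein. HT29/dx maintained in 200 nmol/L DOXO. Triplicate, mean ± SD (n = 3).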

HT-29 [3] = experiment: Induction of apoptosis in doxorubicin-resistant human HT29 cells assessed as activation of caspase 3 using DEVD-AMC substrate at 5 uM incubated for 24 hrs by fluorescence based assay; assay type: functional, cell-based; outline: as §1
[4] = Prodrug release in human HT-29 cells assessed as increase in NO level by measuring plasma membrane associated MRP1/BCRP nitration mediated drug uptake at 5 uM incubated for 24 hrs by spectrofluorometric analysis; assay type: ADME, cell membranes; details: ht-29, 24 h
Outline: (§3)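 Cells 24 h with 5 µmol/L compound; DOXO in whole-cell lysates measured fluorimetrically (ex 475/em 553 nm), cell-free blank subtracted, converted to nmol DOXO/mg protein by calibration curve. Triplicate, mean ± SD.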

[5] = Prodrug release in human HT-29 cells assessed as increase in NO level by measuring induction of P-glycoprotein nitration in plasma membrane at 5 uM incubated for 24 hrs by western blot analysis; assay type: cell membranes, Cell membrane; details: ht-29, 24 h
Outline: (§4)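 Cells 24 h with 5 µmol/L compound. Plasma-membrane proteins isolated by surface biotinylation, 50 µg run on SDS-PAGE, probed for Pgp with pancadherin loading control; nitration detected by Western blot, peroxidase secondary and chemiluminescence. Representative of three experiments.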

HT-29 [6] = experiment: Induction of apoptosis in human HT29 cells assessed as activation of caspase 9 using LEHD-AMC substrate at 5 uM incubated for 24 hrs by fluorescence based assay; assay type: functional, cell-based; outline: as §1
[7] = Prodrug release in human HT-29 cells assessed as increase in NO level by measuring induction of P-glycoprotein nitration in mitochondria at 5 uM incubated for 24 hrs by western blot analysis; details: ht-29, 24 h
Outline: (§5)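 Cells 24 h with 5 µmol/L compound. Mitochondrial extracts, 10 µg protein, run on SDS-PAGE and probed for Pgp, porin as loading control; nitration detected by Western blot with peroxidase secondary and chemiluminescence. Representative of three experiments.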

[8] = Prodrug release in doxorubicin-resistant human HT-29 cells assessed as increase in NO level by measuring plasma membrane associated MRP1/BCRP nitration mediated drug uptake at 5 uM incubated for 24 hrs by spectrofluorometric analysis; assay type: ADME, cell membranes; details: ht-29, 24 h; outline: as §3
HT-29 [9] = experiment: Induction of apoptosis in human HT29 cells assessed as activation of caspase 3 using DEVD-AMC substrate at 5 uM incubated for 24 hrs by fluorescence based assay; assay type: functional, cell-based; outline: as §1
[10] = Prodrug release in doxrubicin-resistant human HT-29 cells assessed as increase in NO level by measuring induction of P-glycoprotein nitration in mitochondria at 5 uM incubated for 24 hrs by western blot analysis; details: ht-29, 24 h; outline: as §5
[11] = Prodrug release in human HT-29 cells assessed as increase in NO level by measuring nitrite release at 5 uM incubated for 24 hrs by spectrophotometric analysis; assay type: ADME, cell-based; details: ht-29, 24 h; outline: as §2
[12] = Prodrug release in doxorubicin-resistant human HT-29 cells assessed as increase in NO level by measuring induction of P-glycoprotein nitration in plasma membrane at 5 uM incubated for 24 hrs by western blot analysis; assay type: cell membranes, Cell membrane; details: ht-29, 24 h; outline: as §4
[13] = Stability of the compound assessed as human serum esterase-mediated compound hydrolysis by measuring half life at 100 uM by RP-HPLC analysis; assay type: ADME, cell-free
Outline: (§6)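 Compound from 10 mM DMSO stock added to human male AB serum preheated to 37 °C, 100 µM final, incubated at 37 ± 0.5 °C. Aliquots deproteinized with acetonitrile/0.1% HCOOH, centrifuged, filtered. Parent and degradation products quantified by RP-HPLC (234 and 480 nm) against 1–100 µM calibration. At least triplicate.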

HT-29 [14] = experiment: Upregulation of iNOS protein expression in human HT-29 cells; assay type: functional, cell-based
Outline: (§7)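 HT29 and HT29/dx cells incubated 24 h with compound or fresh medium; lysed in MLB buffer pH 7.5, sonicated, centrifuged 13,000 x g 10 min 4°C; iNOS detected in whole-cell lysate by Western blotting.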

[15] = Prodrug release in human HT-29 cells assessed as increase in NO level by measuring mitochondria associated MRP1/BCRP nitration mediated drug uptake at 5 uM incubated for 24 hrs by spectrofluorometric analysis; assay type: ADME; details: ht-29, 24 h
Outline: (§8)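 Cells 24 h with 5 µmol/L compound; mitochondrial fractions isolated (porin check by immunoblot), DOXO measured fluorimetrically (ex 475/em 553 nm) with blank subtraction and calibration curve; expressed as nmol DOXO/mg mitochondrial protein. Triplicate, mean ± SD.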

HT-29 [16] = experiment: Upregulation of iNOS protein expression in doxorubicin-resistant human HT-29 cells; assay type: functional, cell-based; outline: as §7
H9c2 = experiment: Cardiotoxicity against rat H9c2 cells assessed as LDH release at 5 uM incubated for 24 hrs; assay type: toxicity, cell-based; details: h9c2, 24 h
Outline: (§9)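 Extracellular medium spun 12,000 × g 5 min; cells detached, sonicated in 82.3 mmol/L triethanolamine phosphate-HCl pH 7.6. LDH activity read in medium and lysate at 340 nm over 6 min, as µmol NADH oxidized/min/dish; extracellular LDH given as % of total dish activity. Compounds from DMSO stock, 5 µM final, 1% DMSO; controls 1% DMSO. Triplicate, mean ± SD.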

[17] = Prodrug release in doxorubicin-resistant human HT-29 cells assessed as increase in NO level by measuring mitochondria associated MRP1/BCRP nitration mediated drug uptake at 5 uM incubated for 24 hrs by spectrofluorometric analysis; assay type: ADME; details: ht-29, 24 h; outline: as §8
HT-29 [18] = experiment: Cytotoxicity against human HT-29 cells assessed as LDH release at 5 uM incubated for 24 hrs; assay type: functional, cell-based; outline: as §9
HT-29 [19] = experiment: Cytotoxicity against doxorubicin-resistant human HT-29 cells assessed as LDH release at 5 uM incubated for 24 hrs; assay type: functional, cell-based; outline: as §9
[20] = Stability of the compound assessed as human serum esterase-mediated compound hydrolysis by measuring parent compound remaining at 100 uM measured after 24 hrs by RP-HPLC analysis; assay type: ADME, cell-free; details: read-out: Stabilty; outline: as §6

Compound	Drug metabolism [2]	Drug uptake [4]	Activity [5]	Activity [7]	Drug uptake [8]	Activity [10]	Drug metabolism [11]	Activity [12]	half-life at 100 µM [13] [h]	Activity (HT-29 [1])	Activity (HT-29 [3])	Activity (HT-29 [6])	Activity (HT-29 [9])	Activity (HT-29 [14])	Activity (HT-29 [16])	Activity (H9c2)	further results
COc1cccc2c1C(=O)c1c(O)c3c(c(O)c1C2=O)C[C@@](O)(C(=O)COC(=O)c1ccc(OCCCO[N+](=O)[O-])cc1)C[C@@H]3O[C@H]1C[C@H](N)[C@H](O)[C@H](C)O1.Cl	Metabolite_Detected	Active	Not Active	Not Active	Active	Not Active	Metabolite_Detected	Not Active	26.7	inactive	inactive	inactive	inactive				
COc1cccc2c1C(=O)c1c(O)c3c(c(O)c1C2=O)C[C@@](O)(C(=O)CO)C[C@@H]3O[C@H]1C[C@H](N)[C@H](O)[C@H](C)O1 [DOXORUBICIN]		Active	Not Active		Not Active		Metabolite_Detected							Active	inactive	Toxic	Drug uptake [15]: Active; Drug uptake [17]: Not Active
COc1cccc2c1C(=O)c1c(O)c3c(c(O)c1C2=O)C[C@@](O)(C(=O)COC(=O)c1ccc(Oc2no[n+]([O-])c2S(=O)(=O)c2ccccc2)cc1)C[C@@H]3O[C@H]1C[C@H](N)[C@H](O)[C@H](C)O1.Cl	Metabolite_Detected						Metabolite_Detected		> 24	Active	Active	Active	Active	Active	Active	Non-Toxic	Activity (HT-29 [18]): Active; Activity (HT-29 [19]): Active; remaining at 24 h, 100 µM [20]: 73.5%
COc1cccc2c1C(=O)c1c(O)c3c(c(O)c1C2=O)C[C@@](O)(C(=O)COC(=O)c1ccc(C(=O)OCO/N=[N+](\[O-])N2CCCC2)cc1)C[C@@H]3O[C@H]1C[C@H](N)[C@H](O)[C@H](C)O1.Cl	Metabolite_Detected	Not Active		Not Active		Not Active	Metabolite_Detected		2.8	inactive	inactive	inactive	inactive				Activity [8]: Not Active

Continued, in another order:

Drug metabolism [2]	Drug uptake [4]	Activity [5]	Activity [7]	Drug uptake [8]	Activity [10]	Drug metabolism [11]	Activity [12]	half-life at 100 µM [13] [h]	Compound	Activity (HT-29 [1])	Activity (HT-29 [3])	Activity (HT-29 [6])	Activity (HT-29 [9])	Activity (HT-29 [14])	Activity (HT-29 [16])	Activity (H9c2)	further results
Metabolite_Detected						Metabolite_Detected		6	COc1cccc2c1C(=O)c1c(O)c3c(c(O)c1C2=O)C[C@@](O)(C(=O)COC(=O)CCCC(CO[N+](=O)[O-])O[N+](=O)[O-])C[C@@H]3O[C@H]1C[C@H](N)[C@H](O)[C@H](C)O1.Cl (stereo partly drawn)	inactive	inactive	inactive	inactive				
Metabolite_Detected	Active			Active		Metabolite_Detected	Not Active	4.9	COc1cccc2c1C(=O)c1c(O)c3c(c(O)c1C2=O)C[C@@](O)(C(=O)COC(=O)CCCCCO[N+](=O)[O-])C[C@@H]3O[C@H]1C[C@H](N)[C@H](O)[C@H](C)O1.Cl								
Metabolite_Detected	Active	Not Active	Not Active	Active	Not Active	Metabolite_Detected	Not Active	24.6	COc1cccc2c1C(=O)c1c(O)c3c(c(O)c1C2=O)C[C@@](O)(C(=O)COC(=O)c1ccc(CCCO[N+](=O)[O-])cc1)C[C@@H]3O[C@H]1C[C@H](N)[C@H](O)[C@H](C)O1.Cl	inactive	inactive	inactive	inactive				
Metabolite_Detected	Active	Not Active		Active		Metabolite_Detected	Not Active	16	COc1cccc2c1C(=O)c1c(O)c3c(c(O)c1C2=O)C[C@@](O)(C(=O)COC(=O)c1ccc(CC(CO[N+](=O)[O-])O[N+](=O)[O-])cc1)C[C@@H]3O[C@H]1C[C@H](N)[C@H](O)[C@H](C)O1 (stereo partly drawn)	Active	Active	Active	Active	Active	Active	Non-Toxic	Drug uptake [15]: Active; Activity (HT-29 [18]): Active; Activity (HT-29 [19]): Active; Drug uptake [17]: Active
Metabolite_Detected	Active	Not Active	Not Active	Active	Not Active	Metabolite_Detected	Not Active	34.7	COc1cccc2c1C(=O)c1c(O)c3c(c(O)c1C2=O)C[C@@](O)(C(=O)COC(=O)c1ccc(OCC(CO[N+](=O)[O-])O[N+](=O)[O-])cc1)C[C@@H]3O[C@H]1C[C@H](N)[C@H](O)[C@H](C)O1.Cl (stereo partly drawn)	inactive	inactive	inactive	inactive				
